How the values were obtained:
Type in all cases: functional
[1] = tested on: CCRF-CEM; assay: Cytotoxicity against human CCRF-CEM cells after 48 hrs by SRB assay
Procedure, shortened: (§1)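 NCI-60 human tumour cell panel screen, second stage, run by the NCI Developmental Therapeutics Program. Compounds were tested at five concentrations (0.01, 0.1, 1, 10 and 100 μM). Percentage growth was plotted against log10 concentration for each cell line. GI50, TGI and LC50 were taken from these dose-response curves.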

[2] = tested on: HL-60(TB); assay: Cytotoxicity against human HL-60(TB) cells after 48 hrs by SRB assay; settings: HL-60, 48 h
Procedure, shortened: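 NCI Developmental Therapeutics Program 60-cell-line screen, second stage: cells exposed to five concentrations (0.01, 0.1, 1, 10 and 100 μM). Growth is plotted against log10 concentration for each line, and GI50, TGI and LC50 are read from the dose-response curves.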

[3] = tested on: HOP-92; assay: Cytotoxicity against human HOP92 cells after 48 hrs by SRB assay; settings: HOP-92, 48 h; procedure, shortened: as §1
[4] = tested on: NCI-H460; assay: Cytotoxicity against human NCI-H460 cells after 48 hrs by SRB assay; settings: NCI-H460, 48 h
Procedure, shortened: (§2)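 Second-stage NCI-60 panel run by the NCI Developmental Therapeutics Program, covering nine tumour subpanels. Five concentrations were tested: 0.01, 0.1, 1, 10 and 100 μM. Percentage growth at each level was plotted against log10 drug concentration. GI50, TGI and LC50 were read from these dose-response curves. Subpanel MID values were divided into the full-panel MID to give selectivity ratios.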

[5] = tested on: HCT-116; assay: Cytotoxicity against human HCT116 cells after 48 hrs by SRB assay; settings: HCT-116, 48 h; for CC50: read-out: LC50 (the source's name); procedure, shortened: as §1
[6] = tested on: HCT-15; assay: Cytotoxicity against human HCT15 cells after 48 hrs by SRB assay; settings: HCT-15, 48 h; procedure, shortened: as §1
[7] = tested on: SW-620; assay: Cytotoxicity against human SW620 cells after 48 hrs by SRB assay; settings: SW-620, 48 h
Procedure, shortened: (§3)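 NCI-60 five-dose study run by NCI DTP at 0.01, 0.1, 1, 10 and 100 µM. Percentage growth at each level was plotted against log10 concentration for each line, and GI50, TGI and LC50 were read from the dose-response curves.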

[8] = tested on: SF-539; assay: Cytotoxicity against human SF539 cells after 48 hrs by SRB assay; settings: SF-539, 48 h; procedure, shortened: as §2
[9] = tested on: SNB-19; assay: Cytotoxicity against human SNB19 cells after 48 hrs by SRB assay; settings: SNB-19, 48 h; procedure, shortened: as §2
[10] = tested on: M14; assay: Cytotoxicity against human M14 cells after 48 hrs by SRB assay; settings: M14, 48 h; procedure, shortened: as §1
[11] = tested on: MDA-MB-435; assay: Cytotoxicity against human MDA-MB-435 cells after 48 hrs by SRB assay; settings: MDA-MB-435, 48 h; procedure, shortened: as §2
[12] = tested on: SK-MEL-2; assay: Cytotoxicity against human SK-MEL-2 cells after 48 hrs by SRB assay; settings: SK-MEL-2, 48 h; procedure, shortened: as §2
[13] = tested on: SK-MEL-5; assay: Cytotoxicity against human SK-MEL-5 cells after 48 hrs by SRB assay; settings: SK-MEL-5, 48 h; procedure, shortened: as §2
[14] = tested on: OVCAR-3; assay: Cytotoxicity against human OVCAR3 cells after 48 hrs by SRB assay; settings: OVCAR-3, 48 h; for CC50: read-out: LC50 (the source's name); procedure, shortened: as §2
[15] = tested on: OVCAR-4; assay: Cytotoxicity against human OVCAR4 cells after 48 hrs by SRB assay; settings: OVCAR-4, 48 h; procedure, shortened: as §2
[16] = tested on: OVCAR-5; assay: Cytotoxicity against human OVCAR5 cells after 48 hrs by SRB assay; settings: OVCAR-5, 48 h; procedure, shortened: as §2
[17] = tested on: OVCAR-8; assay: Cytotoxicity against human OVCAR8 cells after 48 hrs by SRB assay; settings: OVCAR-8, 48 h; for CC50: read-out: LC50 (the source's name); procedure, shortened: as §2
[18] = tested on: NCI/ADR-RES; assay: Cytotoxicity against human NCI/ADR-RES cells after 48 hrs by SRB assay; procedure, shortened: as §2
[19] = tested on: CAKI-1; assay: Cytotoxicity against human Caki1 cells after 48 hrs by SRB assay; settings: CAKI-1, 48 h; procedure, shortened: as §1
[20] = tested on: TK-10; assay: Cytotoxicity against human TK10 cells after 48 hrs by SRB assay; settings: TK-10, 48 h; procedure, shortened: as §3
[21] = tested on: MDA-MB-231; assay: Cytotoxicity against human MDA-MB-231 cells after 48 hrs by SRB assay; settings: MDA-MB-231, 48 h; procedure, shortened: as §2
[22] = tested on: BT-549; assay: Cytotoxicity against human BT549 cells after 48 hrs by SRB assay; settings: BT-549, 48 h; procedure, shortened: as §1
[23] = tested on: MDA-MB-468; assay: Cytotoxicity against human MDA-MB-468 cells after 48 hrs by SRB assay; settings: MDA-MB-468, 48 h; procedure, shortened: as §2
[24] = Cytotoxicity against human leukemia cells assessed as growth inhibition after 48 hrs by SRB assay; settings: Leukemia cell
Procedure, shortened: (§4)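 Values come from the NCI-60 five-dose panel (0.01–100 µM). The subpanel MID is the mean GI50 over the lines of that tumour subpanel. The selectivity ratio is the full-panel MID divided by the subpanel MID; 3–6 is rated moderate and >6 high.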

[25] = Cytotoxicity against human non-small cell lung cancer cells assessed as growth inhibition after 48 hrs by SRB assay; settings: Cancer cell lines; procedure, shortened: as §4
[26] = Cytotoxicity against human ovarian cancer cells assessed as growth inhibition after 48 hrs by SRB assay; settings: Cancer cell lines; procedure, shortened: as §4
[27] = Cytotoxicity against human renal cancer cells assessed as growth inhibition after 48 hrs by SRB assay; settings: Cancer cell lines; procedure, shortened: as §4
[28] = Cytotoxicity against human prostate cancer cells assessed as growth inhibition after 48 hrs by SRB assay; settings: Cancer cell lines; procedure, shortened: as §4
[29] = Cytotoxicity against human breast cancer cells assessed as growth inhibition after 48 hrs by SRB assay; settings: Cancer cell lines; procedure, shortened: as §4

SMILES: O=C1c2ccccc2C(=O)c2c1cc(Sc1ccc(F)cc1F)c1nsnc21
- GI50 [1]: 0.7 µM
- LC50 [1]: 57.8 µM
- TGI [1]: 6.35 µM
- GI50 [2]: 2.68 µM
- LC50 [2]: > 100 µM
- TGI [2]: 7.7 µM
- GI50 [3]: 2.03 µM
- LC50 (concentration giving 50% net cell kill) [3]: 16.3 µM
- TGI [3]: 5.01 µM
- GI50 [4]: 25.9 µM
- LC50 (concentration killing 50% of cells) [4]: > 100 µM
- TGI [4]: > 100 µM
- GI50 [5]: 1.55 µM
- TGI [5]: 3.22 µM
- CC50 [5]: 6.69 µM
- GI50 [6]: 2.84 µM
- LC50 [6]: 50 µM
- TGI [6]: 12.9 µM
- GI50 [7]: 3.99 µM
- LC50 (50% lethal concentration) [7]: 69.5 µM
- TGI [7]: 16.3 µM
- GI50 [8]: 2.08 µM
- LC50 [8]: 8.63 µM
- TGI [8]: 4.24 µM
- GI50 [9]: 13.9 µM
- LC50 [9]: 68.6 µM
- TGI [9]: 30.9 µM
- GI50 [10]: 3.72 µM
- LC50 [10]: 43 µM
- TGI [10]: 15.8 µM
- GI50 [11]: 1.94 µM
- LC50 [11]: 7.07 µM
- TGI [11]: 3.7 µM
- GI50 [12]: 2.34 µM
- LC50 [12]: 9.41 µM
- TGI [12]: 4.69 µM
- GI50 [13]: 1.41 µM
- LC50 [13]: 5.72 µM
- TGI [13]: 2.84 µM
- GI50 [14]: 1.82 µM
- TGI [14]: 3.44 µM
- CC50 [14]: 6.52 µM
- GI50 [15]: 0.34 µM
- LC50 [15]: 4.18 µM
- TGI [15]: 1.38 µM
- GI50 [16]: 8.18 µM
- LC50 [16]: 63.3 µM
- TGI [16]: 24 µM
- GI50 [17]: 1.58 µM
- TGI [17]: 3.63 µM
- CC50 [17]: 8.34 µM
- GI50 [18]: 1.74 µM
- LC50 (concentration killing 50% of cells) [18]: > 100 µM
- TGI [18]: 4.59 µM
- GI50 [19]: 2.51 µM
- LC50 (concentration causing 50% net cell kill) [19]: > 100 µM
- TGI [19]: 7.04 µM
- GI50 [20]: 5.07 µM
- LC50 (concentration killing 50% of cells) [20]: 38.6 µM
- TGI [20]: 14.1 µM
- GI50 [21]: 1.2 µM
- LC50 (concentration killing 50% of cells) [21]: 12.9 µM
- TGI [21]: 3.61 µM
- GI50 [22]: 3.99 µM
- LC50 [22]: 43 µM
- TGI [22]: 17.2 µM
- GI50 [23]: 0.45 µM
- LC50 [23]: 4.19 µM
- TGI [23]: 1.52 µM
- GI50 [24]: 2.16 µM
- GI50 [25]: 19 µM
- GI50 [26]: 2.7 µM
- GI50 [27]: 2.53 µM
- GI50 [28]: 4.13 µM
- GI50 [29]: 1.77 µM

SMILES: O=C1c2ccccc2C(=O)c2c1cc(SCc1ccccc1)c1nsnc21
- GI50 [1]: 1.3 µM
- LC50 [1]: > 50 µM
- TGI [1]: 5.06 µM
- GI50 [2]: 1.63 µM
- LC50 [2]: > 50 µM
- TGI [2]: > 50 µM
- GI50 [3]: 6.05 µM
- LC50 (concentration giving 50% net cell kill) [3]: > 50 µM
- TGI [3]: > 50 µM
- GI50 [4]: > 50 µM
- LC50 (concentration killing 50% of cells) [4]: 32.8 µM
- TGI [4]: 16.8 µM
- GI50 [5]: 7.29 µM
- TGI [5]: 14.2 µM
- CC50 [5]: 27.5 µM
- GI50 [6]: 8.27 µM
- LC50 [6]: 35.3 µM
- TGI [6]: 17.1 µM
- GI50 [7]: 9.99 µM
- LC50 (50% lethal concentration) [7]: 35.1 µM
- TGI [7]: 18.7 µM
- GI50 [8]: 10.5 µM
- LC50 [8]: 38.9 µM
- TGI [8]: 20.2 µM
- GI50 [9]: 12.7 µM
- LC50 [9]: > 50 µM
- TGI [9]: 38.8 µM
- GI50 [10]: 26 µM
- LC50 [10]: > 50 µM
- TGI [10]: > 50 µM
- GI50 [11]: 9.19 µM
- LC50 [11]: 37.3 µM
- TGI [11]: 18.5 µM
- GI50 [12]: 8.58 µM
- LC50 [12]: 33.7 µM
- TGI [12]: 18.6 µM
- GI50 [13]: 7.17 µM
- LC50 [13]: 49.8 µM
- TGI [13]: 21.2 µM
- GI50 [14]: 8.16 µM
- TGI [14]: 15.1 µM
- CC50 [14]: 27.9 µM
- GI50 [15]: 6.05 µM
- LC50 [15]: 29 µM
- TGI [15]: 13.2 µM
- GI50 [17]: 3.5 µM
- TGI [17]: 25.8 µM
- CC50 [17]: > 50 µM
- GI50 [18]: 12.9 µM
- LC50 (concentration killing 50% of cells) [18]: > 50 µM
- TGI [18]: > 50 µM
- GI50 [19]: 9.68 µM
- LC50 (concentration causing 50% net cell kill) [19]: > 50 µM
- TGI [19]: 26.2 µM
- GI50 [20]: 32 µM
- LC50 (concentration killing 50% of cells) [20]: > 50 µM
- TGI [20]: > 50 µM
- GI50 [21]: 5.14 µM
- LC50 (concentration killing 50% of cells) [21]: 34.8 µM
- TGI [21]: 13.4 µM
- GI50 [22]: 15.2 µM
- LC50 [22]: > 50 µM
- TGI [22]: 28.4 µM
- GI50 [23]: 0.89 µM
- LC50 [23]: 4.21 µM
- TGI [23]: 1.93 µM
- GI50 [24]: 2.67 µM
- GI50 [25]: 9.57 µM
- GI50 [26]: 8.4 µM
- GI50 [27]: 12.7 µM
- GI50 [28]: 10.5 µM
- GI50 [29]: 8 µM
